Results reported in ChEMBL document CHEMBL1154601, “A new series of amodiaquine analogues modified in the basic side chain with in vitro antileishmanial and antiplasmodial activity” (Eur J Med Chem, 2009).

Legend:
[1] = tested on: Leishmania donovani; experiment: Antileishmanial activity against Leishmania donovani MHOM/ET/ 67/HU3 amastigote infected in CD1 mouse peritoneal exudate macrophages assessed as parasite growth inhibition after 5 days by Giemsa staining; assay type: functional, organism-based; conditions: MHOM/ET/ 67/HU3, 120 h
Procedure, shortened: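 Macrophages from starch-induced peritoneal exudate, harvested after 24 h, held 24 h in RPMI 1640 + 10% HIFCS at 37°C, 5% CO2. Infected with hamster-spleen-derived amastigotes at 5 parasites:1 macrophage, then 24 h later drug applied for 5 days, overlay renewed day 3. Top concentration 30 µg/mL, quadruplicates. Methanol fixation, microscopic scoring. IC50 by sigmoidal regression, mean of at least three determinations.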

[2] = tested on: Plasmodium falciparum; experiment: Antimalarial activity against chloroquine-susceptible Plasmodium falciparum 3D7 assessed as inhibition of parasite growth after 48 hrs by [3H]hypoxanthine reuptake assay; assay type: functional, organism-based
Procedure, shortened: (§1)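 Synchronised ring-stage cultures at 1% parasitemia, 5% hematocrit, in RPMI 1640 at 37°C, 5% CO2; top final test concentration 30 µg/mL. After 24 h, (3H)-hypoxanthine (0.2 µCi/well) was added, followed by a further 48 h incubation. Plates were freeze/thawed and harvested, and uptake was counted by scintillation. IC50 came from sigmoidal regression as the mean of at least three determinations.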

[3] = tested on: Plasmodium falciparum; experiment: Antimalarial activity against chloroquine-resistant Plasmodium falciparum K1 assessed as inhibition of parasite growth after 48 hrs by [3H]hypoxanthine reuptake assay; assay type: functional, organism-based; procedure, shortened: as §1
[4] = tested on: KB; experiment: Cytotoxicity against human KB cells after 72 hrs by Alamar blue assay; assay type: cell-based
Procedure, shortened: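 Monolayers grown in RPMI 1640 + 10% heat-inactivated FCS at 37°C, 5% CO2. After 72 h compound exposure, Alamar Blue added and incubated a further 2-4 h. Fluorescence read at 530/580 nm, cut-off 550 nm. Podophyllotoxin served as positive control. IC50 is the concentration killing 50% of cells.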

For `CCN(CC)Cc1cc(Nc2ccnc3cc(Cl)ccc23)ccc1O`, which IC50 [1] is on record?
The IC50 was 1.4 µM.

What about the IC50 [2] of the same compound?
The IC50 was 2.15 nM.

And the IC50 [3]?
Its IC50 is 8.61 nM.

What about the IC50 [4] of the same compound?
Its IC50 is 90 µM.

For `CCN(CCN/C(=N/C(=O)c1ccccc1)Oc1ccccc1)Cc1cc(Nc2ccnc3cc(Cl)ccc23)ccc1O`, which IC50 [1] is on record?
The IC50 was 2.86 µM.

What about the IC50 [2] of the same compound?
Its IC50 is 6.73 nM.

What about the IC50 [3] of the same compound?
Its IC50 is 10.1 nM.

What about the IC50 [4] of the same compound?
The IC50 was 10.2 µM.

How did the IC50 [1] turn out when `CCN(CCNC(=O)OC(C)(C)C)Cc1cc(Nc2ccnc3cc(Cl)ccc23)ccc1O` was run?
The IC50 was 8.77 µM.

And the IC50 [2]?
Its IC50 is 2.12 nM.

And the IC50 [3]?
Its IC50 is 2.12 nM.

And the IC50 [4]?
Its IC50 is 8.81 µM.

Which IC50 [1] does the source give for `CCN(CCNC(=N)c1ccccc1)Cc1cc(Nc2ccnc3cc(Cl)ccc23)ccc1O` here?
Its IC50 is 7.1 µM.

What about the IC50 [2] of the same compound?
The IC50 was 48.4 nM.

What about the IC50 [3] of the same compound?
The IC50 was 290 nM.

What about the IC50 [4] of the same compound?
Its IC50 is 5.34 µM.

Which IC50 [1] does the source give for `Oc1ccc(Nc2ccnc3cc(Cl)ccc23)cc1CN1CCN(c2ncccn2)CC1` here?
Its IC50 is 7.21 µM.

And the IC50 [4]?
The IC50 was 8.03 µM.

With `CCN(CCNC(=O)[C@H](C)N)Cc1cc(Nc2ccnc3cc(Cl)ccc23)ccc1O` as the compound, how does the IC50 [1] read?
Its IC50 is 5.15 µM.

And the IC50 [2]?
Its IC50 is 12.2 nM.

And the IC50 [3]?
Its IC50 is 14100 nM.

What about the IC50 [4] of the same compound?
Its IC50 is 10.4 µM.

`CCN(CCNC(=S)Nc1ccccc1)Cc1cc(Nc2ccnc3cc(Cl)ccc23)ccc1O` was tested. Which IC50 [1] did it give?
Its IC50 is 2.05 µM.

What about the IC50 [2] of the same compound?
Its IC50 is 1.63 nM.

What about the IC50 [3] of the same compound?
The IC50 was 6.5 nM.

What about the IC50 [4] of the same compound?
Its IC50 is 8.46 µM.

With `Oc1ccc(Nc2ccnc3cc(Cl)ccc23)cc1CN1CCN(c2nc3ccccc3s2)CC1` as the compound, how does the IC50 [1] read?
The IC50 was 12.9 µM.

What about the IC50 [2] of the same compound?
The IC50 was 14.6 nM.

What about the IC50 [3] of the same compound?
The IC50 was 1480 nM.

And the IC50 [4]?
The IC50 was 45.2 µM.

Which results are given for `CCN(CCNC(=O)[C@@H](N)[C@@H](C)O)Cc1cc(Nc2ccnc3cc(Cl)ccc23)ccc1O`?
IC50 [1]: 15.3 µM; IC50 [2]: 47 nM; IC50 [3]: 14100 nM; IC50 [4]: 54.4 µM

What does the source list for `CCN(CCNC(=N)Nc1ccccc1)Cc1cc(Nc2ccnc3cc(Cl)ccc23)ccc1O`?
IC50 [1]: 11.7 µM; IC50 [2]: 126 nM; IC50 [3]: 12100 nM; IC50 [4]: 9.03 µM

How did the IC50 [1] turn out when `CCOC(=O)N1CCN(Cc2cc(Nc3ccnc4cc(Cl)ccc34)ccc2O)CC1` was run?
The IC50 was 14.9 µM.

What about the IC50 [2] of the same compound?
Its IC50 is 5.28 nM.

What about the IC50 [3] of the same compound?
Its IC50 is 7.04 nM.

What about the IC50 [4] of the same compound?
Its IC50 is 11.4 µM.

What does the source list for `CCN(CCNC(=O)Nc1ccccc1)Cc1cc(Nc2ccnc3cc(Cl)ccc23)ccc1O`?
IC50 [1]: 1.83 µM; IC50 [2]: 8.22 nM; IC50 [3]: 238 nM; IC50 [4]: 5.33 µM

With `Oc1ccc(Nc2ccnc3cc(Cl)ccc23)cc1CN1CCN(c2nccs2)CC1` as the compound, how does the IC50 [1] read?
The IC50 was 17.7 µM.

What about the IC50 [2] of the same compound?
Its IC50 is 0.67 nM.

What about the IC50 [3] of the same compound?
Its IC50 is 0.42 nM.

What about the IC50 [4] of the same compound?
The IC50 was 5.02 µM.

What does the source list for `CCN(CCN)Cc1cc(Nc2ccnc3cc(Cl)ccc23)ccc1O`?
IC50 [1]: 5.65 µM; IC50 [2]: 5.47 nM; IC50 [3]: 5.47 nM; IC50 [4]: 25.6 µM

How did the IC50 [1] turn out when `Oc1ccc(Nc2ccnc3cc(Cl)ccc23)cc1CN1CCN(c2nc3ccccc3o2)CC1` was run?
The IC50 was 14.6 µM.

What about the IC50 [2] of the same compound?
The IC50 was 1.68 nM.

And the IC50 [3]?
The IC50 was 387 nM.

And the IC50 [4]?
The IC50 was 8.02 µM.

What does the source list for `CCN(CCNC(=O)[C@@H](N)CC(C)C)Cc1cc(Nc2ccnc3cc(Cl)ccc23)ccc1O`?
IC50 [1]: 4.69 µM; IC50 [2]: 22.6 nM; IC50 [3]: 14300 nM; IC50 [4]: 22.3 µM

`OCc1cc(Nc2ccnc3cc(Cl)ccc23)ccc1O` was tested. Which IC50 [1] did it give?
Its IC50 is > 89 µM.

And the IC50 [2]?
Its IC50 is 712 nM.

What about the IC50 [3] of the same compound?
The IC50 was 1420 nM.

What about the IC50 [4] of the same compound?
The IC50 was 198 µM.

How did the IC50 [1] turn out when `Oc1ccc(Nc2ccnc3cc(Cl)ccc23)cc1CCl` was run?
Its IC50 is > 83.5 µM.

What about the IC50 [2] of the same compound?
Its IC50 is 695 nM.

And the IC50 [3]?
Its IC50 is 557 nM.

What about the IC50 [4] of the same compound?
Its IC50 is 25.6 µM.

What does the source list for `Oc1ccc(Nc2ccnc3cc(Cl)ccc23)cc1CN1CCN(c2ccccn2)CC1`?
IC50 [1]: 6.71 µM; IC50 [2]: 0.323 nM; IC50 [3]: 1.4 nM; IC50 [4]: 16.1 µM

With `Oc1ccc(Nc2ccnc3cc(Cl)ccc23)cc1CN1CCN(c2ccccc2)CC1` as the compound, how does the IC50 [1] read?
Its IC50 is 9.68 µM.

What about the IC50 [2] of the same compound?
The IC50 was 3.52 nM.

And the IC50 [3]?
The IC50 was 1.8 nM.

And the IC50 [4]?
The IC50 was 8.63 µM.

Which IC50 [1] does the source give for `Oc1ccc(Nc2ccnc3cc(Cl)ccc23)cc1CN1CCN(c2nc3ccccc3[nH]2)CC1` here?
Its IC50 is 1.87 µM.

And the IC50 [2]?
The IC50 was 3.08 nM.

And the IC50 [3]?
The IC50 was 1.54 nM.

And the IC50 [4]?
Its IC50 is 2.44 µM.

Which IC50 [1] does the source give for `Oc1ccc(Nc2ccnc3cc(Cl)ccc23)cc1CN1CCN(c2cccs2)CC1` here?
Its IC50 is 9.14 µM.

What about the IC50 [2] of the same compound?
Its IC50 is 2.22 nM.

And the IC50 [4]?
Its IC50 is 50.4 µM.

For `Oc1ccc(Nc2ccnc3cc(Cl)ccc23)cc1CN1CCNCC1`, which IC50 [1] is on record?
Its IC50 is 2.29 µM.

What about the IC50 [2] of the same compound?
Its IC50 is 18.8 nM.

And the IC50 [3]?
The IC50 was 225 nM.

What about the IC50 [4] of the same compound?
The IC50 was 11.8 µM.

With `C[C@H]1[C@H](OC(=O)CCC(=O)O)O[C@@H]2O[C@@]3(C)CC[C@H]4[C@H](C)CC[C@@H]1[C@@]24OO3` [ARTESUNATE] as the compound, how does the IC50 [3] read?
The IC50 was 2.46 nM.
